Data: PMC6420784 (Clinical lung cancer, 2018)
Several values for one entry are separate records, joined by “and”; a condition that tells them apart may be missing. Identical values can stand only once. Marks after values point to notes of the source that are not given here.

Experiments:
[1] = Plasma pharmacokinetics of momelotinib and M-21; type: in vivo, human; details: for Cmax and AUCtau with b.i.d. dosing: across 100 mg and 150 mg dose levels (dose levels 2B, 3, and I); for dose proportionality of Cmax and AUCtau: day 15 of cycle 1, between dose level 1 (100 mg q.d.) and dose level 2A (200 mg q.d.); for Cmax / Tmax / half-life: human, oral; for Cmax: mean (%CV); for Cmax / Tmax / half-life / AUCtau, mean (%CV): momelotinib in plasma; for Tmax: median (Q1, Q3); for half-life: t1/2, median (Q1, Q3)
[2] = test system: patients with KRAS-mutated metastatic NSCLC; assay: Phase Ib safety: adverse events, dose-limiting toxicities, MTD; type: in vivo, human; details: for patients with AEs leading to dose interruptions or dose modifications: all dose levels, of the named drug
Outline: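 Two 3 + 3 escalations. First, JAK/TBK1 inhibitor 100–200 mg q.d. or b.i.d. with MEK1/2 inhibitor 1.0 mg q.d. (level −1: 100 mg with 0.5 mg). Then MEK inhibitor 1.5 and 2.0 mg q.d. at the other drug's MTD. DLTs scored over the first 28-day cycle. MTD was the level below that with ≥2 DLTs. AEs recorded from first dose to 30 days post-dose, coded by MedDRA 19.1 and graded by CTCAE 4.03.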

[3] = test system: KRAS-mutated metastatic NSCLC; assay: Phase Ib efficacy: tumor response per RECIST, PFS, OS; type: in vivo, human; details: all 21 patients, n = 10
Outline: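 Open-label, nonrandomized phase Ib in platinum-treated, refractory KRAS-mutated metastatic NSCLC (ECOG 0–1, measurable disease). Patients dosed until progression, unacceptable toxicity, consent withdrawal or refusal. CT at baseline and every 8 weeks, scored by RECIST 1.1. DCR at week 8 (CR+PR+SD) and ORR (CR+PR) given per dose level with Clopper–Pearson 90% CIs. PFS and OS by Kaplan–Meier. All enrolled patients analysed.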

myelofibrosis patients = details: once daily (q.d.), previously established; cited from earlier work
[4] = test system: previously treated KRAS-mutated advanced NSCLC; details: single-agent trametinib 2.0 mg q.d., 10 of 86 patients; cited from earlier work
[5] = plasma, day 15 of cycle 1, M1: momelotinib 100 mg q.d. with trametinib 1.0 mg q.d.
[6] = plasma, day 15 of cycle 1, M2A: momelotinib 200 mg q.d. with trametinib 1.0 mg q.d.
[7] = plasma, day 15 of cycle 1, M2B: momelotinib 100 mg b.i.d. with trametinib 1.0 mg q.d.
[8] = plasma, day 15 of cycle 1, M3: momelotinib 150 mg b.i.d. with trametinib 1.0 mg q.d.
[9] = plasma, day 15 of cycle 1, TI: momelotinib 150 mg b.i.d. with trametinib 1.5 mg q.d.

N#CCNC(=O)c1ccc(-c2ccnc(Nc3ccc(N4CCOCC4=O)cc3)n2)cc1 [M-21]
Cmax and AUCtau with b.i.d. dosing [1]: similar | dose proportionality of Cmax and AUCtau [1]: more than dose-proportional increases | M-21/Momelotinib Ratio, AUCtau, mean (%CV) [1, 5]: 2.6 (44.6) | M-21/Momelotinib Ratio, Cmax, mean (%CV) [1, 5]: 2.2 (52.0) | M-21/Momelotinib Ratio, AUCtau, mean (%CV) [1, 6]: 1.7 (52.8) | M-21/Momelotinib Ratio, Cmax, mean (%CV) [1, 6]: 1.2 (47.2) | M-21/Momelotinib Ratio, Cmax, mean (%CV) [1, 7]: 1.7 (38.3) | M-21/Momelotinib Ratio, AUCtau, mean ([1]; plasma, day 15 of cycle 1, M2B: momelotinib 100 mg b.i.d. with trametinib 1.0 mg q.d., n = 1): 2.7^c | M-21/Momelotinib Ratio, AUCtau, mean (%CV) [1, 8]: 1.3 (40.3) | M-21/Momelotinib Ratio, Cmax, mean (%CV) [1, 8]: 1.3 (25.8) | M-21/Momelotinib Ratio, AUCtau, mean (%CV) [1, 9]: 1.4 (20.6) | M-21/Momelotinib Ratio, Cmax, mean (%CV) [1, 9]: 1.1 (13.7)

N#CCNC(=O)c1ccc(-c2ccnc(Nc3ccc(N4CCOCC4)cc3)n2)cc1 [Momelotinib, momelotinib]
patients who discontinued because of AEs ([2]; all 21 patients, n = 9): 42.9% | patients with AEs leading to dose interruptions or dose modifications [2]: 47.6% | maximum tolerated dose (MTD) of momelotinib ([2]; b.i.d., in combination with trametinib 1.0 mg q.d. (dose level M3)): 150 mg | patients who discontinued because of PD [3]: 47.6% | Cmax and AUCtau with b.i.d. dosing [1]: similar | dose proportionality of Cmax and AUCtau [1]: more than dose-proportional increases | maximum momelotinib plasma concentrations ([1]; discussion summary): approximately 300 ng/mL | maximum momelotinib plasma concentrations ([1]; equal to approximately 300 ng/mL): 0.72 µmol/L | Cmax [1, 5]: 136 ng/mL | Cmax [1, 6]: 572 ng/mL | Cmax [1, 7]: 318 ng/mL | Cmax [1, 8]: 290 ng/mL | Cmax [1, 9]: 359 ng/mL | Tmax [1, 5]: 1.9 h | Tmax [1, 6]: 2 h | Tmax [1, 7]: 0.9 h | Tmax [1, 8]: 1.1 h | half-life [1, 5]: 6.9 h | half-life [1, 6]: 8.7 h | half-life [1, 7]: 8.3 h | half-life [1, 8]: 6.1 h | AUCtau, mean (%CV) ([1]; day 15 of cycle 1, M1: momelotinib 100 mg q.d. with trametinib 1.0 mg q.d.): 774.3 (47.1) ng/mL/h | AUCtau, mean (%CV) ([1]; day 15 of cycle 1, M2A: momelotinib 200 mg q.d. with trametinib 1.0 mg q.d.): 3901.9 (48.2) ng/mL/h | AUCtau, mean (%CV) ([1]; day 15 of cycle 1, M2B: momelotinib 100 mg b.i.d. with trametinib 1.0 mg q.d.): 2568.3 (53.0) ng/mL/h | AUCtau, mean (%CV) ([1]; day 15 of cycle 1, M3: momelotinib 150 mg b.i.d. with trametinib 1.0 mg q.d.): 2214.1 (71.5) ng/mL/h | AUCtau, mean (%CV) ([1]; day 15 of cycle 1, TI: momelotinib 150 mg b.i.d. with trametinib 1.5 mg q.d.): 1871.1 (8.2) ng/mL/h | MTD of momelotinib as a single agent (myelofibrosis patients): 200 mg

CC(=O)Nc1cccc(-n2c(=O)n(C3CC3)c(=O)c3c(Nc4ccc(I)cc4F)n(C)c(=O)c(C)c32)c1 [trametinib]
patients with AEs leading to dose interruptions or dose modifications [2]: 52.4% | maximum tolerated dose (MTD) of trametinib ([2]; q.d., in combination with momelotinib 150 mg b.i.d. (dose level M3)): 1.0 mg and 1 mg | PR [4]: 11.6%
